ChEMBL document CHEMBL4828720, “Macrocyclic Immunoproteasome Inhibitors as a Potential Therapy for Alzheimer's Disease” (J Med Chem, 2021)
Activity calls are given as the source filed them. No cut-off for these calls is given here.

What was measured:
[1] = target: T1, Proteasome subunit beta type-9 (Homo sapiens, UniProt P28065); experiment: Inhibition of human 20S proteasome LMP2 using Ac-PAL-AMC as fluorogenic substrate measured every minute for 1 hr by fluorescence assay
T1 sequence (P28065 whole entry): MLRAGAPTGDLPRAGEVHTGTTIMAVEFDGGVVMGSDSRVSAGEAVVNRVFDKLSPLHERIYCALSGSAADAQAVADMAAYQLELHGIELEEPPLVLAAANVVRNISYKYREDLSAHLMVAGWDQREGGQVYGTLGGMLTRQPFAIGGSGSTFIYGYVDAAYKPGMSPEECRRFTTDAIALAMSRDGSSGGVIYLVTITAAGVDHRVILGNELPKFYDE
Summary of the method: (§1)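 Preincubated 1 h with inhibitor at 3-10,000 nM (8 concentrations). Substrates at 100 μM: Ac-PAL-AMC (LMP2), Ac-nLPnLD-AMC (Y), Ac-ANW-AMC (LMP7). Ac-WLA-AMC (X) at 20 μM. AMC fluorescence (360/460 nm) read each minute for 1 h; 3 replicates.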

[2] = Inhibition of human 20S proteasome X using Ac-WLA-AMC as fluorogenic substrate measured every minute for 1 hr by fluorescence assay
Summary of the method: as §1, with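 “Purified human 20S constitutive or immunoproteasome, 50 ng in 20 mM Tris-HCl, 0.5 mM EDTA, 0.035% SDS, pH 8.0. Preincubated” for “Preincubated”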

[3] = target: T1, Proteasome subunit beta type-9; experiment: Inhibition of human 20S proteasome LMP2 activity in human RPMI-8226 cells overexpressing ABCB1 using Ac-PAL-AMC as fluorogenic substrate incubated for 72 hrs by fluorescence assay; type: cell-based
[4] = target: T2, Proteasome subunit beta type-9 (Homo sapiens) (UniProt P28065); experiment: Inhibition of human 20S proteasome LMP2 activity in human NCI/ADR-RES cells overexpressing ABCB1 using Ac-PAL-AMC as fluorogenic substrate incubated for 72 hrs in presence and absence of verapamil by fluorescence assay; type: cell-based
T2 sequence (whole entry): T1 sequence (P28065 whole entry)

[5] = Metabolic stability in ICR mouse whole blood at 1 uM measured upto 30 mins by LC-MS/MS analysis; type: ADME, tissue-based; conditions: 0.5 h
Summary of the method: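 Tissues from male ICR mice, 7 weeks old. Heparinized (25 IU/mL) whole blood, or liver homogenized in ice-cold PBS, prewarmed to 37 °C and spiked to a final 1 μM. Samples taken at 0, 10 and 30 min (blood) or 0, 10 and 20 min (liver). […] Remaining drug quantified by C18 LC-MS/MS.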

[6] = Drug concentration in ICR mouse brain at 10 mg/kg, iv after 1 hr by LC-MS/MS analysis; type: ADME, organism-based; conditions: in vivo
Summary of the method: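 ICR mice received a single intravenous dose of 10 mg/kg. Brain homogenates taken at 1 h post-dose were assayed for compound level and for LMP2 activity.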

[7] = system: Mus musculus; experiment: Cognitive enhancing effect in Tg2576 mouse assessed as reduction in escape latency at 10 mg/kg, iv administered twice weekly and measured after 5 days by Morris water maze test; type: functional, organism-based; conditions: time 5.0 day
Summary of the method: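 Tg2576 mice, 9 months old, given 10 mg/kg twice weekly for 3 weeks. Morris water maze in 25 ± 1 °C water, platform hidden 1-1.5 cm below surface. Three 60-s trials a day from randomized start points for 5 days. Swim paths tracked from an overhead camera. Single probe trial on day 6 scored as time in target quadrant. n=5 treated, n=12 control on days 4-5; Student's t-test.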

[8] = system: Mus musculus; experiment: In vivo inhibition of immunoproteasome in Tg2576 mouse assessed as reduction in serum IL-1alpha level at 10 mg/kg, iv administered twice weekly for 3 weeks by ELISA; type: functional, organism-based
Summary of the method: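 Serum from Tg2576 mice dosed at 10 mg/kg twice weekly for 3 weeks, diluted 1:5. IL-1α sandwich ELISA: samples and standards 2 h at room temperature, detection antibody 1 h, avidin-HRP 30 min. Stopped with 2N H2SO4 and read at 450 nm against a standard curve of seven twofold dilutions. n=3.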

[9] = organism: Mus musculus; experiment: Protection against inflammation-triggered RPE degeneration in Tg2576 mouse by immunostaining based confocal microscopic analysis; type: functional, organism-based
Summary of the method: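 RPE collected after behavioral testing from treated Tg2576 mice and from age-matched non-transgenic ICR mice. Eyecups dissected in ice-cold PBS and retina removed. Tissue permeabilized with 0.2% Triton X-100 for 15 min, blocked with 3% BSA, then anti-β-catenin (1:100) overnight at 4 °C. Alexa 555 secondary 2 h, imaged by confocal microscopy.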

[10] = Toxicity in Tg2576 mouse; conditions: in vivo
[11] = system: Proteasome subunit beta type-9 (Canis lupus familiaris); experiment: Inhibition of canine 20S proteasome LMP2 activity in MDCK-II cells overexpressing ABCG2 using Ac-PAL-AMC as fluorogenic substrate by fluorescence assay

C[C@]1(C(=O)[C@H](Cc2ccccc2)NC(=O)[C@@H]2Cc3ccc(cc3)OCCCCCCCC(=O)N3CCC[C@H]3C(=O)N2)CO1
IC50 [1]: 184 nM
IC50 [2]: 4640 nM
IC50 [3]: 106 nM
inhibition [4]: Active
Stability [5]: Stable
Ct [6]: 3.5 pmol/g
Activity [7]: Active
inhibition [8]: Active
Activity [9]: Active
Activity [10]: Non-Toxic
inhibition [11]: Active
